Reference: publication PMC10408732 (Anesthesia and Analgesia, 2023)
Like-named read-outs stand apart in the source and are kept apart here.

How the values were obtained:
[1] = test system: oxaliplatin-induced neuropathic pain in mice; test: Oxaliplatin-induced neuropathic pain, cold plate test; format: in vivo
How it was run: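 Male CD-1 mice, n = 10/condition, given oxaliplatin 2.4 mg/kg i.p. in 5% glucose, 5 days/week for 2 weeks. On day 15: baseline cold plate, then oral test compound (1, 3, 10 or 30 mg/kg, or a two-compound combination at 30 mg/kg each) in 1% carboxymethyl cellulose. Hind-paw licking latency every 15 min for 60–75 min, 30 s cutoff; mean ± SEM; 1-way ANOVA with Bonferroni.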

mice [2] = test: Rota-rod test; format: in vivo
How it was run: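 Rota-rod, mice n = 5/condition. Test compound 30 mg/kg, single dose (tested right after) or daily for 7 days (tested day 8); vehicle controls. Falls from the rod counted over a 30 s test, every 15 min for 1 h. Mice with <3 or >6 falls in the pretest were excluded.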

rat α7 nAChR [3] = target: T1, rat α7 nAChR (Rattus norvegicus, UniProt Q05941); test: Two-electrode voltage clamp at rα7 nAChRs expressed in Xenopus laevis oocytes; format: cell-based
rat α9α10 nAChR = rat α9α10 nAChR (Rattus norvegicus, UniProt P43144+Q9JLB5); test: Two-electrode voltage clamp at rα9α10 nAChRs expressed in Xenopus laevis oocytes; format: cell-based; conditions: for IC50: Inhibition IC50 (μM), −80 mV
human CaV2.2 channel [4] = target: T2, human CaV2.2 channel (Homo sapiens, UniProt Q00975); test: Whole-cell patch clamp recording of CaV2.2 channels expressed in HEK293T cells; format: cell-based
How it was run: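 Human CaV2.2 transiently expressed in HEK293T cells; whole-cell patch clamp at room temperature 24–48 h after transfection. Bath: 10 mM BaCl2, 30 mM TEA-Cl, pH 7.35. Pipette (2–3 MΩ): K-gluconate with 5 mM EGTA, pH 7.2. Ba2+ currents evoked from −80 mV by steps to −10 or −15 mV at 0.1 Hz, in the absence and presence of test compound.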

[5] = same software; cited from earlier work
[6] = test system: oxaliplatin-induced neuropathic pain in mice; conditions: oxaliplatin model; cited from earlier work
rat α7 nAChR [7] = target: T1, rat α7 nAChR; conditions: rα7, same conditions, cited from earlier work
human CaV2.2 channel [8] = target: T2, human CaV2.2 channel; conditions: cited from earlier work
mice [9] = test: Effect on pain threshold, cold plate test; format: in vivo; conditions: acute or repeated (7 days) 30 mg/kg, P > .05 vs vehicle
mice [10] = test: Effect on pain threshold, hot plate test; format: in vivo; conditions: acute or repeated (7 days) 30 mg/kg, P > .05 vs vehicle
[11] = oxaliplatin-treated mice, 30 mg/kg oral, cold plate test
[12] = acute, single dose 30 mg/kg, counted every 15 min for 1 h, P > .05 vs vehicle
[13] = read-out: inhibition of ACh-evoked currents

T2 sequence (Q00975 whole entry): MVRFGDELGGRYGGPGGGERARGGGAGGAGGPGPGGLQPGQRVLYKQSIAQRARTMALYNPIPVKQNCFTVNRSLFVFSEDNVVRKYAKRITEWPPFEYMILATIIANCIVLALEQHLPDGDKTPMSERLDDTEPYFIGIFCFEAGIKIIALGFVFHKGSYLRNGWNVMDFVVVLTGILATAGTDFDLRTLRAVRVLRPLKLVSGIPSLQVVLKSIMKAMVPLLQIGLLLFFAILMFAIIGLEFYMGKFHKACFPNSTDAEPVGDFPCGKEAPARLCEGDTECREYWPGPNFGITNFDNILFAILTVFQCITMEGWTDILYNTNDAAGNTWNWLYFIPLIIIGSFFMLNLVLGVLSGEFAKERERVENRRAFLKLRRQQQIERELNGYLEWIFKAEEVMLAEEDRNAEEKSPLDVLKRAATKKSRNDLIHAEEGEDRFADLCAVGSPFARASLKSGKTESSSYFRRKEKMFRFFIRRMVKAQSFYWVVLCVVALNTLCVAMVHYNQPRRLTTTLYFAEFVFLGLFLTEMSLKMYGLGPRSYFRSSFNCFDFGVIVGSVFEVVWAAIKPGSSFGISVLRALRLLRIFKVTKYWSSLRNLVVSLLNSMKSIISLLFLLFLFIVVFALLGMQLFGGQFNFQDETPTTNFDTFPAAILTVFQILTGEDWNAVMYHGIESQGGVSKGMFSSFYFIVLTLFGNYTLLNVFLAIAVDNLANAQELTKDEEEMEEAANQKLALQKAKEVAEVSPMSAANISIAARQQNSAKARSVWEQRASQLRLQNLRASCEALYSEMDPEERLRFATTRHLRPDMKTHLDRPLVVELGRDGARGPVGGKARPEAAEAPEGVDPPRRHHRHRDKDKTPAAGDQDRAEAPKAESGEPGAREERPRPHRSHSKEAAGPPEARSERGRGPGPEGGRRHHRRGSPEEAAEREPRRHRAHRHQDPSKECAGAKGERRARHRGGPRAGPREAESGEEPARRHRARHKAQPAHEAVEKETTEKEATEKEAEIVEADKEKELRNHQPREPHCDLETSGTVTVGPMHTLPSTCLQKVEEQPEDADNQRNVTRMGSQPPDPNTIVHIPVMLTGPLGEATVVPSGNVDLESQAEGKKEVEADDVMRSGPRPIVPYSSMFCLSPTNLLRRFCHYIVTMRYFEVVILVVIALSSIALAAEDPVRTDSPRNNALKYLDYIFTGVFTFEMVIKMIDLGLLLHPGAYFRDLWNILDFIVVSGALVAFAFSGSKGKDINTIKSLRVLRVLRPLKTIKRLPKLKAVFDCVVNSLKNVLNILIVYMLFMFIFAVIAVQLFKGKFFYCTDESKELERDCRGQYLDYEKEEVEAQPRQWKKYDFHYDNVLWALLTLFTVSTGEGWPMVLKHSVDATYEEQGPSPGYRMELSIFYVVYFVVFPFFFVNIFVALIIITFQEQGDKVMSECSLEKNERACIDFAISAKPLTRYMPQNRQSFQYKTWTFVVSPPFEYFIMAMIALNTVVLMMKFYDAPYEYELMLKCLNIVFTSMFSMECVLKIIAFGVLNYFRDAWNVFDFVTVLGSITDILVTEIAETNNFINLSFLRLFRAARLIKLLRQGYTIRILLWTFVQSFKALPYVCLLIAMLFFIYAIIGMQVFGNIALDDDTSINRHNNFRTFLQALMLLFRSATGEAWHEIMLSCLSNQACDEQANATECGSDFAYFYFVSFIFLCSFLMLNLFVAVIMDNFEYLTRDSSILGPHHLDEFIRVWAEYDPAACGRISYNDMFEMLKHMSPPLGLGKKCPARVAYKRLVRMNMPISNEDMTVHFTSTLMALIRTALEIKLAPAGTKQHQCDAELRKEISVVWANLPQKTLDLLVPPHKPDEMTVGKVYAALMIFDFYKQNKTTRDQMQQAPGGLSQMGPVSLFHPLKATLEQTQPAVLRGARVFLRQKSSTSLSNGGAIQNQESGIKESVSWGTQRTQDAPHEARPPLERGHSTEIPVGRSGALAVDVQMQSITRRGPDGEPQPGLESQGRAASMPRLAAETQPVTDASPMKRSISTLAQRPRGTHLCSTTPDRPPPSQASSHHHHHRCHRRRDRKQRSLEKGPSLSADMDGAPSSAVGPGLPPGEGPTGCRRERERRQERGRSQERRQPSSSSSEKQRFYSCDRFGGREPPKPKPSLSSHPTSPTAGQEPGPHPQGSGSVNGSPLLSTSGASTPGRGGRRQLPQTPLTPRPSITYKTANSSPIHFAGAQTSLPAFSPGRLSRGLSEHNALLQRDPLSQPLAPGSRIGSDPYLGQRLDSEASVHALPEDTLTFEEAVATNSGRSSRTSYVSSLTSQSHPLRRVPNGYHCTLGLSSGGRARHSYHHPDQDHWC
T2 sequence (P54284 whole entry partner): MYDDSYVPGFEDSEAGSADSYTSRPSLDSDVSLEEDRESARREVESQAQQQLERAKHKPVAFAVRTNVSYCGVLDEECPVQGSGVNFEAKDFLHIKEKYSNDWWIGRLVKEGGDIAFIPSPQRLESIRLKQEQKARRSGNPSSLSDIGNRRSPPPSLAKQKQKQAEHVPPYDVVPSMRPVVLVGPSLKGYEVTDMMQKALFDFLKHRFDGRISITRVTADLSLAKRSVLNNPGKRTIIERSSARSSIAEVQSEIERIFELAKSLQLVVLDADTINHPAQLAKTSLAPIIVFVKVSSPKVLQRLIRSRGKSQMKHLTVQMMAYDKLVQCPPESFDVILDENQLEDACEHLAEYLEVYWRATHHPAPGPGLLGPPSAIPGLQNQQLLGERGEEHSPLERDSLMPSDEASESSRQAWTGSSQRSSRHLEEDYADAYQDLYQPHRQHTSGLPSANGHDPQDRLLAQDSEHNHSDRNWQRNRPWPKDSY
T2 sequence (P54289 25-1103 partner): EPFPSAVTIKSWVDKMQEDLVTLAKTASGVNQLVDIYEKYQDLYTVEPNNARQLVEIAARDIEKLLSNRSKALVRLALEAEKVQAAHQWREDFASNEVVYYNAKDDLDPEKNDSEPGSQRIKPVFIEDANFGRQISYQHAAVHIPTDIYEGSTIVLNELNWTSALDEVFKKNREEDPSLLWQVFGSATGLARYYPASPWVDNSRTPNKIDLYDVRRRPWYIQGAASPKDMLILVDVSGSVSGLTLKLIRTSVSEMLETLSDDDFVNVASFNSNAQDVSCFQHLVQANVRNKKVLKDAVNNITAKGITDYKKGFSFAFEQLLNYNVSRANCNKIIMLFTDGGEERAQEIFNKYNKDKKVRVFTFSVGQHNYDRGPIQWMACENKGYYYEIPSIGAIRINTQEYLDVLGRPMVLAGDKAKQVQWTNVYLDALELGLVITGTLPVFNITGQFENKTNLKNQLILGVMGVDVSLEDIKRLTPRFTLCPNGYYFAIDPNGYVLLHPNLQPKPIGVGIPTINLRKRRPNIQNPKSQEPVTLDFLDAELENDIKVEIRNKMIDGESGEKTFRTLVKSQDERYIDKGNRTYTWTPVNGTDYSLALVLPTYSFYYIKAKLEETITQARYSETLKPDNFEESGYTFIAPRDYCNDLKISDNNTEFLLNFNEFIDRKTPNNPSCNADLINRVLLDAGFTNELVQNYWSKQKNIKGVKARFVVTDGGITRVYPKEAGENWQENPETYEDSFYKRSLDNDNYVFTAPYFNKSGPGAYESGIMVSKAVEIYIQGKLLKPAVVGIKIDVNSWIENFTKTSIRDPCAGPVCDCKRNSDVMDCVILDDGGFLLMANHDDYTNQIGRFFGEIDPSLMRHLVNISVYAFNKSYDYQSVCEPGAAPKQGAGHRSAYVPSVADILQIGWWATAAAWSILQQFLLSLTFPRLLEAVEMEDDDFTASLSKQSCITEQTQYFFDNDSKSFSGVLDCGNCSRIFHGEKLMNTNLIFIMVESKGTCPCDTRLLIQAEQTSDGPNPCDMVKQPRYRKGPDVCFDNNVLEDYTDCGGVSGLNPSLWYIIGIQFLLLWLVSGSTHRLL
rat α9α10 nAChR, sequence (P43144 26-479): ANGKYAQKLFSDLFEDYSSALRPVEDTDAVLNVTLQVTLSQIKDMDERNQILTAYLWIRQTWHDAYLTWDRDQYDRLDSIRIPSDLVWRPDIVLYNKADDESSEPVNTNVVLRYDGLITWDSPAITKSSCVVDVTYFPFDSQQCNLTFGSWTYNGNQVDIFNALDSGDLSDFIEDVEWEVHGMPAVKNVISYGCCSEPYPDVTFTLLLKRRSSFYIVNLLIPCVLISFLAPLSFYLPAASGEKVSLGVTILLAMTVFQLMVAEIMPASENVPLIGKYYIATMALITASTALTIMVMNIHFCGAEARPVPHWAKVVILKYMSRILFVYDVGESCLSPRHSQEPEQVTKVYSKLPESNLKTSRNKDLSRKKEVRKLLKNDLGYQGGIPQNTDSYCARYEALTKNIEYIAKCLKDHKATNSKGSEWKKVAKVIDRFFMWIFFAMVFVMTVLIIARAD
rat α9α10 nAChR, sequence (Q9JLB5 25-447): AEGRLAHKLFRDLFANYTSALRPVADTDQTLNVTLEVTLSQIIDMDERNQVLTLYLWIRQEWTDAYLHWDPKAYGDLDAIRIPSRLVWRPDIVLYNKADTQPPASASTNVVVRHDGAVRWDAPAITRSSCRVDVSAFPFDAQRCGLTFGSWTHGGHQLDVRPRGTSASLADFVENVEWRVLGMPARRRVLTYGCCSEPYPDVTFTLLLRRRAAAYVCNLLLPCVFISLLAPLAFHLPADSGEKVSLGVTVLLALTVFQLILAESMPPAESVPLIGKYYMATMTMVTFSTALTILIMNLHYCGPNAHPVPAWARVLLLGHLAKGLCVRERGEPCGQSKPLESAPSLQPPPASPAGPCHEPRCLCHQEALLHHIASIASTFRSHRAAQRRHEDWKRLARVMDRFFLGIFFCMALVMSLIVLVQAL

Cc1ccc(NC(=O)/C=C/c2cccs2)cc1 [DM497, (E)-3-(thiophen-2-yl)-N-(p-tolyl)acrylamide]
activity when administered alone (cold plate test) ([1]; mice without oxaliplatin, 10 mg/kg): without inducing any activity when administered alone
active dose (antinociceptive activity) ([1]; oxaliplatin model, this work): 10 mg/kg
onset of antinociceptive activity ([1]; oxaliplatin-treated mice, 10 mg/kg oral, cold plate test): 30 min
extent of the antinociceptive effect at 30 mg/kg compared to 10 mg/kg [1, 11]: without changing the extent of the antinociceptive effect
onset of antinociceptive activity [1, 11]: 15 min
antinociceptive activity (licking latency, cold plate test) ([1]; oxaliplatin-treated mice, day 15, single oral 1 mg/kg): but not 1 or 3 mg/kg
endurance time (number of falls per 30 seconds) (mice [2]; [12]): did not modify the endurance time
EC50 (rat α7 nAChR [3]): 86 ± 10 µM
Emax (rat α7 nAChR [3]; read-out: maximal efficacy at rα7 nAChRs): 196%
potentiation of ACh-evoked currents (rat α7 nAChR [3]; rα7, 30 µM ACh, 100 µM compound): ~ 100%
Potentiation nH (rat α7 nAChR [3]; rα7, agonist ACh 30 µM): ~2
IC50 (rat α9α10 nAChR; rα9α10, agonist ACh 10 µM): 340 ± 21 µM
IC50 (rat α9α10 nAChR; rα9α10, agonist ACh 100 µM): 369 ± 21 µM
inhibition at 300 µM (rat α9α10 nAChR; [13]): 40%
inhibitory activity at the CaV2.2 channel (in words) (human CaV2.2 channel [4]; CaV2.2 channel): minimal effect
inhibition at 300 µM (human CaV2.2 channel [4]; HEK-293T, read-out: inhibition of whole-cell Ba2+ currents, hCaV2.2, at 300 µM): ~20%

O=C(/C=C/c1ccco1)N1CCc2ccccc21 [DM489, (E)-3-(furan-2-yl)-1-(indolin-1-yl)prop-2-en-1-one]
LogBBB [5]: 0.17
active dose (antinociceptive activity) [6]: 10 mg/kg

O=C1[O][Pt]2([NH][C@@H]3CCCC[C@H]3[NH]2)[O]C1=O [Oxaliplatin, reference compound]
IC50 (rat α7 nAChR [3]; read-out: Inhibition IC50, rα7, agonist ACh 30 µM, −80 mV): 200 µM
IC50 (rat α7 nAChR [3]; read-out: Inhibition IC50, rα7, agonist nicotine 25 µM): 200 µM

Cc1ccc(NC(=O)/C=C/c2ccco2)cc1 [PAM-2, (E)-3-furan-2-yl-N-p-tolyl-acrylamide]
LogBBB [5]: 0.09
LogP [5]: 2.96
active dose (antinociceptive activity) [6]: 3 mg/kg
IC50 (rat α7 nAChR [7]; read-out: potency at rα7 nAChRs (IC50 as printed)): 12 µM
maximal efficacy at rα7 nAChRs (rat α7 nAChR [7]): 135% ± 4%
IC50 (human CaV2.2 channel [8]): 89 µM

Cc1ccc(N(C)C(=O)/C=C/c2ccco2)cc1 [DM490, (E)-3-(furan-2-yl)-N-methyl-N-(p-tolyl)acrylamide]
activity on oxaliplatin-treated animals (cold plate test) ([1]; 30 mg/kg oral, alone): without inducing any activity on oxaliplatin-treated animals
pain threshold for cold stimuli (mice [9]): did not change the pain threshold
pain threshold for heat stimuli (mice [10]): did not change the pain threshold
endurance time (number of falls per 30 seconds) (mice [2]; [12]): did not modify the endurance time
endurance time (number of falls per 30 seconds) (mice [2]; repeated, 30 mg/kg daily for 7 days, day 8, P > .05 vs vehicle): did not modify the endurance time
IC50 (rat α7 nAChR [3]): 15.1 ± 1.8 µM
inhibition at 10 µM (rat α7 nAChR [3]; read-out: inhibition of ACh-evoked current amplitude): ~40%
Inhibition nH (rat α7 nAChR [3]; rα7, agonist ACh 30 µM): < 1.5
IC50 (rat α9α10 nAChR; rα9α10, agonist ACh 10 µM): 41 ± 4 µM
IC50 (rat α9α10 nAChR; rα9α10, agonist ACh 100 µM): 36 ± 4 µM
inhibition at 30 µM (rat α9α10 nAChR; [13]): ~45%
fold higher antagonist potency than that for DM497 (rat α9α10 nAChR; α9α10 nAChR): > 8 fold
IC50 (human CaV2.2 channel [4]): 93 ± 16 µM
